In the library only some 2.1% were active in any assay of this set; here they are far more common.
VIM-2 inhibitor – blocks Pseudomonas aeruginosa VIM-2 metallo-beta-lactamase. purified VIM-2, nitrocefin hydrolysis, epi-absorbance fluorescence. inhibition, % at 5.6 µM. hit rate 0.89% among 290,000;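 active = inhibition above the mean of all tested compounds plus 3 SD, cutoff set per screening run, cut at about 7.5% in these data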;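 also: red hydrolysis product quenches plate fluorescence so inhibitors raise well fluorescence; 0% = enzyme with DMSO and 100% = DMSO without enzyme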
IMP-1 inhibitor – blocks Pseudomonas aeruginosa IMP-1 metallo-beta-lactamase; purified IMP-1, nitrocefin hydrolysis, epi-absorbance fluorescence; hit rate 0.45% among 290,000; inhibition, % at 5.6 µM;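 active = inhibition above the mean plus 3 SD of all compounds in the same screening run, cut at about 4.5% in these data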;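 also: 0% = IMP-1 with DMSO and 100% = DMSO wells lacking enzyme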
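System: Purified IMP-1 | Read-out basis: Percent enzyme inhibition | Controls: IMP-1 with DMSO as 0%, enzyme-free DMSO as 100% | Replicates: One well per compound | Doses: 5.6 µM nominal single concentration | Detection: Epi-absorbance fluorescence, 480 nm excitation, 530 nm emission | Incubation: 25 °C, 15 min preincubation, 25 min reaction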
MsrA inh – inhibits bovine methionine sulfoxide reductase A | purified bovine MsrA, absorbance read-out | inhibition, % at 15.5 µM | hit rate 0.75% among 360,000; in the data active = inhibition above about 4.5%;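 also: 0% = vehicle wells with enzyme and 100% = reference inhibitor wells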
MsrA act – bovine methionine sulfoxide reductase A activation; purified bovine MsrA, absorbance read-out; activation, % at 10.6 µM; hit rate 0.3% among 360,000; in the data active = activation above about 7.5%;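 also: 0% = vehicle and 100% = reference activator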
PKA-R1A activ – activates the PKA-R1A holoenzyme complex | PKA-R1A dissociation, Cy5-IP20 fluorescence polarization; scaled: DMSO 0%, 113 µM cGMP 100% | activation, % at 11.4 µM | AID 504707 | P00514+P68181 | hit rate 0.083% among 340,000;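 active = percent activation above the mean of all tested compounds plus 3 SD, cut at about 19% in these data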;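 also: higher means more PKAc released from R1A so a rise in polarization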
PKA-R2B act – activates the human PKA-R2B holoenzyme complex; activation, % at 11.4 µM; hit rate 0.079% among 340,000; PKA-R2B holoenzyme dissociation, Cy5-IP20 fluorescence polarization; R2B truncated from residue 108, S112A mutant; 0% DMSO only, 100% 113 µM cGMP;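 active = activation above a cutoff set at the mean over all compounds plus 3 SD, cut at about 18% in these data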;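 also: higher means more holoenzyme dissociation and a rise in polarization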
Target sequence (P31323 whole entry, looked up, other chains not shown, the tested form may be a part): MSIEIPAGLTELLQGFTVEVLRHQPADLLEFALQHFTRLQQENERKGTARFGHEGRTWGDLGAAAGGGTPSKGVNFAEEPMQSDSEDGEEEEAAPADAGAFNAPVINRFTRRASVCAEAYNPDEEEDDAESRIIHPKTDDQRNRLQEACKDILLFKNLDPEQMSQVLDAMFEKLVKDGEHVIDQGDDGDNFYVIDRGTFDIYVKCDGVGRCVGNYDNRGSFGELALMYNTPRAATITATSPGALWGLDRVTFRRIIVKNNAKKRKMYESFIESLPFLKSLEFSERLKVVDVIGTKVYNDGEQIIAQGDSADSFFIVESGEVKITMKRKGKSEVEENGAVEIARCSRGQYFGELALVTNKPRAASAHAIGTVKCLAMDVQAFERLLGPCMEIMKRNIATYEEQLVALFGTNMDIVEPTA
MsrA act confirm – confirmation of bovine methionine sulfoxide reductase A activators; shares compounds with MsrA act; purified bovine MsrA, absorbance read-out; hit rate 12% among 1,000; activation, % at 10.6 µM; in the data active = activation above about 4%;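 also: enzyme coupled to thioredoxin and thioredoxin reductase with NADPH; 0% = vehicle wells and 100% = reference activator wells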
The depositor's hits bear a star; . = no result given.

SMILES	VIM-2 inhibitor	IMP-1 inhibitor	MsrA inh	MsrA act	PKA-R1A activ	PKA-R2B act	MsrA act confirm
CCc1nc2ccc(C(=O)Nc3ccc(NC(C)=O)cc3)cn2c1N(C)CCC(C)C	.	.	-1.3	8.8*	.	.	-1.1
CC1=C(C#N)C(c2ccc(O)cc2)C2=C(CC(C)(C)CC2=O)N1 (stereo unspecified)	-2.5	-4.5	0.4	10.4*	7.8	-4.2	-1.2
COc1cccc(-c2cc3nc(NCCN4CCCC4)n(C)c(=O)c3s2)c1	.	.	1.8	12.5*	.	.	0.5
CCCCCCCC[n+]1cccc(C(=O)N(CC)CC)c1	-0.2	-4.2	-0.2	17.6*	7.0	0.5	-2.5
CN(C(=O)c1ccc(NC(=O)Cc2cccc(NC(=O)C3CCCN(C(=O)C4CC4)C3)c2)cc1)C1CCCC1 (stereo unspecified)	.	.	-0.7	8.3*	1.4	1.4	-0.8
CCOC(=O)C(=O)N(C)c1c(CC)nc2c(OCCC3CCCCC3)cccn12	.	.	-0.2	8.2*	.	.	0.9
CN(Cc1ccc(Cl)c(Cl)c1)C(c1cc2ccccc2o1)c1nnnn1C(C)(C)C (stereo unspecified)	.	.	0.2	-2.1	.	.	.
O=C(N/N=C/c1ccc(O)c2ncccc12)c1cccc(Br)c1	-4.4	-2.9	3.0	15.3*	-3.0	0.3	-0.8
Cc1ccc2oc(=O)c3cc(C(=O)NCCCN4CCC(C)CC4)sc3c2c1	.	.	0.4	.	.	.	.
COc1ccc(NC(=O)C(Cc2cc(C)cc(C)c2)C(C)C(=O)O)cc1 (stereo unspecified)	-1.3	-1.7	-0.7	-1.9	8.9	1.6	.
C/C(N)=C(/C#N)C(=O)COC(=O)c1ccccc1C(=O)c1ccc(C)cc1	-1.9	-2.5	0.9	8.6*	-7.3	8.5	0.5
N#Cc1cn(CC(=O)N2CCCc3ccccc32)c2ccccc12	-1.4	-2.3	0.6	8.1*	-4.0	4.3	0.6
Cc1ccc(-c2cc(NC(=O)Cc3c(C)[nH]c4ccccc34)ccc2Nc2cccnc2)cc1	.	.	2.2	.	.	.	.
COC(=O)c1cc2c(c3c4cc(OC)ccc4n(S(=O)(=O)c4cccc(C)c4)c13)C(=O)N(Cc1ccccc1OC)C2	.	.	0.7	.	.	.	.
O=C(CCCn1c(=S)[nH]c2cc3c(cc2c1=O)OCO3)N1CCN(c2ccccn2)CC1	0.5	-3.8	-0.4	18.5*	-1.4	4.4	2.8
O=S(=O)(Nc1cccnc1)c1ccc(Br)c2ccccc12	-0.1	-1.6	-0.7	-0.5	-5.7	-8.1	.
Cc1cc(Oc2cccnc2)ccc1NC(=O)Cc1cn(C)c2ccccc12	.	.	0.1	.	.	.	.
CNc1nc(NCc2ccc(N(C)C)cc2)c2sccc2n1	.	.	.	-1.4	.	.	.
CC(C)Oc1ccc2ccccc2c1CNC[C@H]1O[C@@H](n2ccc(=O)[nH]c2=O)[C@H](O)[C@@H]1O	.	.	0.5	-4.0	.	.	.
COc1c(C)cc(C(O)c2ncc(-c3cccc(F)c3)[nH]2)cc1C (stereo unspecified)	.	.	-1.0	-2.5	.	.	.
CCOC(=O)CSc1nnc(-c2ccco2)n1-c1ccc(C)cc1	-2.1	-2.7	-1.1	-2.5	-4.5	-4.6	.
CCOC(=O)C1(C)CCN1C(=O)COc1ccc(C(C)(C)C)cc1 (stereo unspecified)	.	.	-0.3	8.2*	.	.	-0.2
CC(=O)N1CCOC12CCN(Cc1ccccc1)CC2	.	.	-0.3	8.2*	16.9	-5.9	-2.7
Cc1ccc(NC(=O)COC(=O)COc2ccc(Cl)cc2)c([N+](=O)[O-])c1	-4.6	-2.7	-0.3	15.7*	-12.7	0.0	-0.8
CC(C)Cc1c(O)nc(SCC(=O)N2CCCCCC2)[nH]c1=O	-3.1	-0.5	2.1	21.5*	-1.8	7.5	-0.6
SMILES	VIM-2 inhibitor	IMP-1 inhibitor	MsrA inh	MsrA act	PKA-R1A activ	PKA-R2B act	MsrA act confirm
Cc1cc(N2CCN(c3ccccn3)CC2)n2c(nc3ccccc32)c1C#N	0.9	-3.2	0.3	0.0	3.9	-12.5	.
C=CCn1c(SCCN2CCCC2)nc2c([nH]c3ccccc32)c1=O	10.3*	0.2	1.1	8.4*	-2.6	-5.0	-1.2
Nn1cnnc1N/N=C\c1ccc(-c2ccccc2[N+](=O)[O-])o1	-3.0	-1.8	-0.2	19.8*	-2.2	-12.5	-1.4
O=C(N/N=C/c1ccc([N+](=O)[O-])s1)c1cccc(Br)c1	-4.9	-5.3	0.6	8.7*	0.9	4.4	6.6*
COc1cc(/C=N/Nc2ccc(C(=O)O)cc2)cc(OC)c1OC	-1.5	-3.1	2.6	-2.0	-8.0	-6.7	.
COC(=O)C1=C(C)N(C)C(=NCc2ccc3c(c2)OCO3)NC1c1cccc(F)c1 (stereo unspecified)	.	.	0.8	.	.	.	.
CS(=O)(=O)Nc1ccc(C(=O)NCCSCc2c(F)cccc2Cl)cc1	-1.5	-1.6	-1.2	8.3*	6.0	3.1	1.2
Fc1ccc(C2=Nn3c(nnc3-c3ccco3)SC2)cc1	3.7	-0.8	0.3	-8.3	-6.8	-0.7	.
Cc1ccc(C(N)=O)cc1S(=O)(=O)Nc1cccc(C)c1C	-4.9	-2.4	-0.6	15.7*	4.0	-4.8	-3.7
S=c1nc(-c2cccc(Br)c2)[nH][nH]1	-1.4	-4.1	1.1	9.8*	2.6	-2.0	6.1*
COC(=O)c1ccccc1NC(=O)NCc1cccnc1	0.2	-2.0	0.2	-3.4	-4.6	0.1	.
Cc1cccc(OC(=O)n2c(=S)oc3cc(Cl)ccc32)c1	-3.4	-1.4	-0.2	9.8*	-2.4	-2.2	0.9
O=C1C=C(O)c2cccc(O)c2C1=O	.	.	-0.2	-1.4	0.1	-0.8	.
Cc1ccccc1-c1noc(CCC(=O)NCc2ccco2)n1	-2.4	-2.5	-1.3	11.9*	3.4	14.2	-2.3
CCOC(=O)C(=O)N(C)c1c(CC)nc2c(OCc3cccc(Cl)c3)cccn12	.	.	-0.5	1.8	.	.	.
C[C@H](CO)N1C[C@H](C)[C@@H](CN(C)Cc2ccccc2)OCCCC[C@H](C)Oc2ccc(N(C)C)cc2C1=O	.	.	-0.4	8.7*	-5.8	6.0	-3.0
CCC(=O)Nc1ccc(C(=O)Nc2cccnc2)cc1	-2.8	-4.3	-0.9	15.3*	-9.8	-0.1	-1.4
CCOCCC(=O)Nc1ccc2c(c1)c(=O)n(C)n2-c1ccccc1F	.	.	0.3	10.4*	.	.	0.4
CSC1=NCCN1S(=O)(=O)c1ccc(NC(C)=O)cc1	-0.1	-0.8	-0.1	21.3*	3.3	0.2	-2.6
O=C(COC(=O)c1cccc(S(=O)(=O)N2CCCC2)c1)Nc1ccccc1C(F)(F)F	.	.	0.2	-3.5	-7.8	-2.1	.
Fc1ccc(CN2CCN(c3ncc(Cc4ccccc4)cn3)CC2)c(Cl)c1	.	.	-1.5	.	.	.	.

Screens: PubChem BioAssay, The Scripps Research Institute Molecular Screening Center
